Source: PubChem BioAssay
Shown are actives, neighbours in structure and some others; about 2.7% of the full set was active somewhere.
OXTR ag: human OXTR agonists, primary screen, fluorescence, CHO-OTR cells, Fluo-8 calcium. Oxytocin receptor (Homo sapiens), P30559. Fluo-8 calcium fluorescence; normalized: DMSO 0%, oxytocin 100%. activation, % at 3 µM. 320,000 tested, 0.32% active. AID 2435, 2010;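 active means activation above the mean of all tested compounds plus 3 SD, cutoff set per screening run, cut at about 20% in these data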;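 further: peak over basal fluorescence ratio from a 100 s FLIPR kinetic read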
OXTR potentiate: human OXTR potentiators, primary screen, fluorescence, CHO-OTR cells, Fluo-8 calcium; Oxytocin receptor (Homo sapiens), P30559; Fluo-8 calcium fluorescence, potentiator mode; 0% = oxytocin EC15, 100% = EC100; activation, % at 3 µM; 320,000 tested, 0.061% active; AID 2445, 2010;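 active means activation above that plate's cutoff, the mean activation of tested compounds plus 3 SD, cut at about 6.6% in these data, passing the limit was not always enough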
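Assay system: CHO-OTR cells, human receptor / Also added: oxytocin at about EC15, sub-maximal agonist stimulus / Dosing: single dose, 3.0 µM nominal final compound concentration / Incubation: 6 min pre-incubation, 100 s read / Technique: Fluo-8 calcium dye fluorescence / Read-out: % activation vs EC15 and EC100 oxytocin / Benchmarks: EC15 oxytocin low, 75 nM oxytocin high / Replicates: singlicate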
CHO parental Ca: ATP-evoked calcium signal inhibitors, parental CHO, primary screen, counter-screen for OX1R antagonist project, cell-based, fluorescence, Fluo-8 calcium dye; parental CHO-K1, ATP-induced calcium, Fluo-8 fluorescence; inhibition, % at 5.6 µM; 330,000 tested, 0.63% active;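 active means inhibition above that plate's mean sample inhibition plus 3 SD, cut at about 26% in these data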
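material = parental CHO cells | also added = ATP as calcium-mobilizing challenge | dosing = single point at 5.6 µM | detection = intracellular calcium via Fluo-8 no-wash fluorescent dye | read-out = % inhibition | benchmarks = low control ATP plus DMSO, high control DMSO only | repeats = one well per compound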
V1aR counter: agonists of human V1a receptor, primary screen, counter-screen for OXTR agonist project, fluorescence, CHO-V1R cells. Vasopressin V1a receptor (Homo sapiens), P37288. Fluo-8 calcium fluorescence, agonist mode; 0% DMSO, 100% 3 nM vasopressin. activation, % at 3 µM. 320,000 tested, 0.25% active;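 active means activation above the mean activation of all tested compounds plus 3 SD, per screening run, cut at about 20% in these data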;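 further: signal is peak over basal fluorescence ratio across a 100 second FLIPR read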
Target sequence (P37288 whole entry, looked up): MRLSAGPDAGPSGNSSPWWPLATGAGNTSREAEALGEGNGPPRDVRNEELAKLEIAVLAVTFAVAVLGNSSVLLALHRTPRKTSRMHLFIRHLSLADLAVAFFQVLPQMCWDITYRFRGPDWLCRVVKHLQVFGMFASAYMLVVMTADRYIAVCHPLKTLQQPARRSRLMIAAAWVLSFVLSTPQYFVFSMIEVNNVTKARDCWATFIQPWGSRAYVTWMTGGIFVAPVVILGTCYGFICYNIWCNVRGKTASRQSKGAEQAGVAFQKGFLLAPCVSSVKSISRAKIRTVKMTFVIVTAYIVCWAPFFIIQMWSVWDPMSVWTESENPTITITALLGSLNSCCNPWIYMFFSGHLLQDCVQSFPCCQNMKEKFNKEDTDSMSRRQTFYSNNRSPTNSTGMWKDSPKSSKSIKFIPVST
OX1R antag-1: OX1R (HCRTR1) antagonists, primary screen, fluorescence, CHO/OX1R cells, Fluo-8 calcium, orexin A; 330,000 tested, 0.43% active; Orexin/Hypocretin receptor type 1 (Homo sapiens), O43613; inhibition, % at 5 µM; AID 434989, 2010; Fluo-8 calcium fluorescence;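 active means inhibition above its plate's threshold, mean inhibition of all tested compounds on the plate plus 3 SD, cut at about 37% in these data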
OX1R antag-2: antagonists of human orexin 1 receptor (OX1R); OX1R-expressing cells, FRET antagonist read-out; inhibition, % at 6.6 µM; 330,000 tested, 1.8% active; AID 485270, 2010; in the data active means inhibition mostly above about 38%, no sharp cut-off; inactive means mostly below about 40%
Of the large screens only hits and unclear results are named; the others gave an inactive call.

CN1CCC(Oc2ccc(Sc3ccccc3)cc2)CC1	OXTR ag 22
CC(CNC(=O)Cn1ccc2cc(S(=O)(=O)N3CCCC3)ccc21)c1ccccc1 (stereo unspecified)	OX1R antag-2 43
C=CCn1c(CSc2ccccc2[N+](=O)[O-])n[nH]c1=S	none
C/C(=N\OCc1nc2ccccc2c(=O)n1/N=C/c1cc(C)cc([N+](=O)[O-])c1O)c1ccccc1	OX1R antag-2 47.4
O=C(NNC(=O)c1ccccc1[N+](=O)[O-])c1cnccn1	none
COc1ccc(-c2ccc(/C=C3/C(=N)N4C=CSC4=NC3=O)o2)c([N+](=O)[O-])c1	OX1R antag-2 64
COc1ccc(S(=O)(=O)N(C)C[C@H]2Oc3c(cccc3N(C)C)C(=O)N([C@H](C)CO)C[C@@H]2C)cc1	none
CN1CCN(C2Cc3ccccc3Sc3ccc(Cl)cc32)CC1 (stereo unspecified)	none
Cn1c(=O)c2cc(NCc3ccccc3)nnc2n(C)c1=O	OX1R antag-2 48.0
COc1ccc(S(=O)(=O)Nc2ccccc2)cc1	none
COc1cc(S(=O)(=O)NC2CCSc3ccccc32)ccc1NC(C)=O (stereo unspecified)	none
Nc1nc(-c2ccc3c(c2)OCCO3)cs1	none
COc1cccc(NC(=O)Nc2ccc(C)c(Cl)c2)c1	CHO parental Ca 90, OX1R antag-1 38
O=Nc1c(O)n(Cc2ccc(Cl)cc2Cl)c2ccccc12	CHO parental Ca 87
CCCCNc1c(-c2ccc(OC)c(SC(C)CC)c2)nc2ccc(Cl)cn12 (stereo unspecified)	none
COc1ccc(NC(=O)c2cc(-c3cc(C)ccc3O)n[nH]2)cc1Cl	OX1R antag-2 71.3
CN(C)C(CNC(=O)c1ccc(S(=O)(=O)Nc2cccc(C(F)(F)F)c2)cc1)c1ccco1 (stereo unspecified)	none
CCSc1nnc2c(n1)[nH]c1c(C)cccc12	OX1R antag-2 40
O=C(/C=C/c1ccc(OC(F)F)cc1)OCC(=O)N1CCc2ccccc21	none
COc1ccc(S(=O)(=O)N2CCSC2c2ccc(OC)c(OC)c2)cc1 (stereo unspecified)	none
Cn1nc(OC(=O)Nc2ccc(Cl)cc2)cc1C(F)(F)F	CHO parental Ca 38
COCc1c(C(=O)N2CCN(c3ccc(C(F)(F)F)cn3)CC2)oc2ccccc12	none
COC(=O)C1=C(N)N(c2ccccc2C(F)(F)F)C2=C(C(=O)CCC2)C1c1ccc2c(c1)OCO2 (stereo unspecified)	CHO parental Ca 47.9
COc1ccc(CCN(Cc2ccccn2)C(=S)Nc2ccccc2Cl)cc1OC	OX1R antag-2 41
CCOc1cc(N2CCOCC2)c(OCC)cc1NC(=O)c1nn(CC)c(=O)c2ccccc12	none
O=C(Nc1c[nH]c(=O)[nH]c1=O)c1cc([N+](=O)[O-])cc([N+](=O)[O-])c1	OX1R antag-2 69
CC(=O)c1cccc(NC(=O)C2=CN3CCS(=O)(=O)N=C3C=C2)c1	none
COc1cc(/C=C/C(=O)NC(=O)c2ccccc2O)ccc1O	OX1R antag-2 67.1
Cc1ccc(S(=O)(=O)N2CCCCC2)c2nsnc12	none
COc1cccc(/C=N/NC(=O)CSCC(=O)Nc2ccccc2)c1O	OX1R antag-2 59.0
COc1ccc(OC)c(NC(=O)CSc2ncnc3c2cnn3-c2ccccc2Cl)c1	CHO parental Ca 52.8, OX1R antag-1 51.8
COc1ccc(CCC(=O)OCC(=O)Nc2sccc2C(N)=O)cc1	CHO parental Ca 33, OX1R antag-1 55
CC1=C(C)/C(=N/OC(=O)c2cccc([N+](=O)[O-])c2)C=CC1=O	OX1R antag-2 73.5
CCN(CC(=O)Nc1ccc(NC(C)=O)cc1)C(=O)c1ccc(N2CCC(C)CC2)c([N+](=O)[O-])c1	none
O=C(CCNS(=O)(=O)c1ccccc1)NNC(=O)COc1ccc(Cl)cc1	none
CC1CN(C(=O)COC(=O)c2cc([N+](=O)[O-])ccc2Cl)CC(C)O1 (stereo unspecified)	OX1R antag-2 41
Cc1nnc(NC(=O)C2CCN(S(=O)(=O)c3ccc(F)c(F)c3)CC2)o1	none
NS(=O)(=O)c1cccc(C(=O)OCC(=O)NC2CCCc3ccccc32)c1 (stereo unspecified)	none
Cc1onc(-c2ccccc2Cl)c1C(=O)N1CCCCC1C (stereo unspecified)	none
COc1ccccc1-c1cc(SC)c(C#N)c(=O)o1	OX1R antag-2 51.3
COc1ccc(OC)c(NC(=O)c2ccc(-c3cccs3)cc2)c1	OX1R antag-2 55.1
CCN(CC)CCNC(=O)c1ccc(CS(=O)(=O)c2ccccc2C)o1	none
Cc1ccc([C@H]2C(C(=O)O)=CC[C@@H](c3ccc(C)cc3)N2S(=O)(=O)c2ccccc2C)cc1	OX1R antag-2 45
C=CCn1c(Sc2ncc([N+](=O)[O-])s2)n[nH]c1=O	OX1R antag-2 57
CCCCn1c(N)c(N(C)C(=O)c2c(C)nn(-c3ccccc3)c2C)c(=O)[nH]c1=O	none
O=C(CCl)N(CCc1ccccc1)CCc1ccccc1	none
Cc1nc2cc(-c3ccc(F)cc3)[nH]n2c(=O)c1C	CHO parental Ca 42
O=C(NCc1cccc(F)c1)c1cccc2c1C(=O)c1ccc(N3CCC(Cc4ccccc4)CC3)cc1S2(=O)=O	CHO parental Ca 42
O=[N+]([O-])c1cccc(C2NCC(c3ccccc3Cl)c3c2[nH]c2ccccc32)c1 (stereo unspecified)	OXTR ag 243, CHO parental Ca 50, V1aR counter 345, OX1R antag-1 53
COc1ccccc1-n1c(SCC(=O)N2CCCC2)nnc1-c1ccccc1	none
O=C(Nc1ccc(Cl)c(Cl)c1)OCCNC(=O)c1cccc(Cl)c1	CHO parental Ca 40
COc1cccc(-c2nn(-c3ccc(C)cc3)cc2C(=O)N2CCc3cc(OC)c(OC)cc3C2)c1	OX1R antag-2 46
NS(=O)(=O)c1ccc(NN=C2CCCCC2)c([N+](=O)[O-])c1	OX1R antag-2 73
CC(=O)OC1COC(OC2C(O)C(C)OC(OC3C(OC4CCC5(C)C(CCC6(C)C5CC=C5C7CC(C)(C)CCC7(C(=O)O)CCC56C)C4(C)CO)OCC(O)C3O)C2O)C(O)C1OC(C)=O (stereo unspecified)	OXTR ag 92, CHO parental Ca 101, V1aR counter 115, OX1R antag-1 105
O=[N+]([O-])c1ccc(-c2cnc(SCc3ccccc3Cl)[nH]2)cc1	none
Cc1ccc(NC2(c3nnnn3-c3c(C)cccc3C)CCCCC2)cc1	none
COc1ccc(C(=O)CSc2nnc(-c3cc4ccccc4cc3O)n2Cc2ccco2)cc1	OX1R antag-2 53.3
